Experimental data taken from ChEMBL document CHEMBL5696442, “Discovery of type II inhibitors of TGFβ-activated kinase 1 (TAK1) and mitogen-activated protein kinase kinase kinase kinase 2 (MAP4K2)” (J Med Chem, 2015).
The source made the active and inactive calls. The calls are words filed in the database; no cut-off is given here.

Assays:
L929 = assay: Inhibition of TNF alpha induced IKKalpha/beta phosphorylation level in mouse L929 cells at 100 nM preincubated for 30 mins followed by TNF alpha stimulation and measured after 5 mins by Western blot analysis; format: functional, cell-based
Procedure, shortened: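 Mouse L929 cells were pretreated with compound at 100 nM for 30 min, then stimulated with TNFα for 5 min. Lysates were Western blotted for phospho-IKKα/β, with tubulin as loading control.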

[1] = molecular target: Mitogen-activated protein kinase 8 (Homo sapiens, UniProt P45983); assay: Inhibition of JNK1 Lys2 labeling site in human A-375 cells at 0.5 uM by KiNativ Profiling analysis relative to control; format: cell-based
[2] = molecular target: T1, Phosphatidylinositol 5-phosphate 4-kinase type-2 alpha (Homo sapiens) (UniProt P48426); assay: Inhibition of PIP4K2A ATP labeling site in human A-375 cells at 0.5 uM by KiNativ Profiling analysis relative to control; format: cell-based
T1 sequence (whole entry): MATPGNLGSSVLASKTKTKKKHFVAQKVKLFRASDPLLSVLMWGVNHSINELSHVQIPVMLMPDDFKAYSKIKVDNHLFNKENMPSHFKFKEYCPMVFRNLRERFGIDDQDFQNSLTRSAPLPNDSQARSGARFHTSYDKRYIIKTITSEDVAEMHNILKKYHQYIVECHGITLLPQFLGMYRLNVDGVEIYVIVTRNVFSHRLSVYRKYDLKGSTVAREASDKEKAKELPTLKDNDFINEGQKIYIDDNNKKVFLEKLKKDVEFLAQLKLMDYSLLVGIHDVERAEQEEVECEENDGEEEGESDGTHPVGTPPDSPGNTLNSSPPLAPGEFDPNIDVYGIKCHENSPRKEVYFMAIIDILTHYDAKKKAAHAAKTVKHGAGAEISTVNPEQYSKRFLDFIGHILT

[3] = molecular target: Mitogen-activated protein kinase kinase kinase kinase 4 (Homo sapiens, UniProt O95819); assay: Inhibition of ZC1/HGK Lys2 labeling site in human A-375 cells at 0.05 uM by KiNativ Profiling analysis relative to control; format: cell-based
[4] = molecular target: T2, Kinase suppressor of Ras 2 (Homo sapiens) (UniProt Q6VAB6); assay: Inhibition of KSR2 ACT labeling site in human A-375 cells at 0.05 uM by KiNativ Profiling analysis relative to control; format: cell-based
T2 sequence (whole entry): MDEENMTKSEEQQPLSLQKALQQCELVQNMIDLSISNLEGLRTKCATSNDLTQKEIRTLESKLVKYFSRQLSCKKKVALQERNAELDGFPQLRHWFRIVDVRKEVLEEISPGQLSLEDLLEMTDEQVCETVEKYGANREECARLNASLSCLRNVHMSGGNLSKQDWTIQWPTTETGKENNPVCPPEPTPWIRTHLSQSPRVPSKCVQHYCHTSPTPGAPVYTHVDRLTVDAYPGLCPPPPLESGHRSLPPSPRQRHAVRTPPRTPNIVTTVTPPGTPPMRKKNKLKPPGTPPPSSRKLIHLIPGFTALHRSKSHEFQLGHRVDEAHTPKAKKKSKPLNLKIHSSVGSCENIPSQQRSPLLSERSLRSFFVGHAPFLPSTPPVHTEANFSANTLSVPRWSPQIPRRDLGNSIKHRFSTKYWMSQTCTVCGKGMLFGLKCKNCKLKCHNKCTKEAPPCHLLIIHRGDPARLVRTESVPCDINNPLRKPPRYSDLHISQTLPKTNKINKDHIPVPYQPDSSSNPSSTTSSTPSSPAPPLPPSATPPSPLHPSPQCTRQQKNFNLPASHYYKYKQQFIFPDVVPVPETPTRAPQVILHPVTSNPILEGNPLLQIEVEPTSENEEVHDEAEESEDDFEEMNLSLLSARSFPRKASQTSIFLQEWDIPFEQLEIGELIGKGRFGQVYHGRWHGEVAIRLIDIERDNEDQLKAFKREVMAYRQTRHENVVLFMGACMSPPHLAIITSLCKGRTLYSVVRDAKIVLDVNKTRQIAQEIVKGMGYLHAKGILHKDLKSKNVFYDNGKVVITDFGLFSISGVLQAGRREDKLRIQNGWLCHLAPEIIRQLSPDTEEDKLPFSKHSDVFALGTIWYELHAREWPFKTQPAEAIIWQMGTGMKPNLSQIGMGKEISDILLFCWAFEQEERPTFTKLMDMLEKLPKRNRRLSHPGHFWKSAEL

[5] = molecular target: T3, Mitogen-activated protein kinase 12 (Homo sapiens) (UniProt P53778); assay: Inhibition of p38 gamma Lys2 labeling site in human A-375 cells at 0.05 uM by KiNativ Profiling analysis relative to control; format: cell-based
T3 sequence (whole entry): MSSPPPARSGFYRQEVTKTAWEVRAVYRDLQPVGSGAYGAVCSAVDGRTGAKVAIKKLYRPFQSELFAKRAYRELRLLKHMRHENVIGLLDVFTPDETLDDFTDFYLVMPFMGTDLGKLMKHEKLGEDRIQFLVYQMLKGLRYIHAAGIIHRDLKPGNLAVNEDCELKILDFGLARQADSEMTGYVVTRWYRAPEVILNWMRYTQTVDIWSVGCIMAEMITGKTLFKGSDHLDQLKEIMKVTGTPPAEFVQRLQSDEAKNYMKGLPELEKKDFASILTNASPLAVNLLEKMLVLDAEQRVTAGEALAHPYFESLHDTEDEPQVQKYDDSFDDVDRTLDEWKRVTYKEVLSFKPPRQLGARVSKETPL

[6] = molecular target: DNA-PK/Ku70/Ku85 (Homo sapiens) (UniProt P78527+P12956+P13010); assay: Inhibition of DNAPK ATP labeling site harbouring KGGSWIQEINVAEK in human A-375 cells at 0.5 uM by KiNativ Profiling analysis relative to control; format: cell-based
Procedure, shortened: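 Live A375 melanoma cells were treated with compound at 0.5 or 5 μM, then lysed. Lysates were labeled with a lysine-reactive ATP or ADP-biotin probe. The read-out was protection of each kinase probe-labeling site from labeling, relative to control.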

Chain of Mitogen-activated protein kinase kinase kinase kinase 4 (O95819 2-1239 limits assumed): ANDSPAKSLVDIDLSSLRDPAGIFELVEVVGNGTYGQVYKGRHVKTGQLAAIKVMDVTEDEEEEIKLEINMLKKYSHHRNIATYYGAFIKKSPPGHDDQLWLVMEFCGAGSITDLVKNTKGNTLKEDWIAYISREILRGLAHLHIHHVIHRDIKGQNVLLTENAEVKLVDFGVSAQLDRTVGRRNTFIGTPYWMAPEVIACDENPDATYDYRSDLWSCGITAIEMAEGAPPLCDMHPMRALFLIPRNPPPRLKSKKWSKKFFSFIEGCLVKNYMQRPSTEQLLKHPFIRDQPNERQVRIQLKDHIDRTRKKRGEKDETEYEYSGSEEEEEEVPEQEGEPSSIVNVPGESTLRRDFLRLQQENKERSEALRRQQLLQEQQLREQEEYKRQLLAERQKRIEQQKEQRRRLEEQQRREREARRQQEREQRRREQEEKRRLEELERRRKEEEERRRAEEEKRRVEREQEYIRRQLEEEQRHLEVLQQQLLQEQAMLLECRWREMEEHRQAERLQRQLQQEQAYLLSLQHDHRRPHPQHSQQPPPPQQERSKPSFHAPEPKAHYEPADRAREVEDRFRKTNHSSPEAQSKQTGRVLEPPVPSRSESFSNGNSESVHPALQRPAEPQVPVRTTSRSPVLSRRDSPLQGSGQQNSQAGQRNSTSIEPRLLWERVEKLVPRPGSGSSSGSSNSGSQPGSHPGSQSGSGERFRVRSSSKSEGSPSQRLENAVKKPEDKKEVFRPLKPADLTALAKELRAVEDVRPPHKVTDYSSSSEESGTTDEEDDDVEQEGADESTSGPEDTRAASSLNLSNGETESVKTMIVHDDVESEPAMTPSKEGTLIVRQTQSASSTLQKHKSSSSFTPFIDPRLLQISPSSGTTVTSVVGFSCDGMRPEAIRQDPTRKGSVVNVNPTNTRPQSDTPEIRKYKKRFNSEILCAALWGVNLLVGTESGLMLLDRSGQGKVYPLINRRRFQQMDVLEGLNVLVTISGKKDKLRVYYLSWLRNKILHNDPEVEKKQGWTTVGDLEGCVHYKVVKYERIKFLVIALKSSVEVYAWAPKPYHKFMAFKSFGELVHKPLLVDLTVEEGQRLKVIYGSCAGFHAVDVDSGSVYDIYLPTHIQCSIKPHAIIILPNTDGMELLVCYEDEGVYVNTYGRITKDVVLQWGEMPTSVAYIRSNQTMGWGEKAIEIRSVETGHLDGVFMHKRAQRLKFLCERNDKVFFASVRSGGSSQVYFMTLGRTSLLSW
Chain of Mitogen-activated protein kinase 8 (P45983 whole entry): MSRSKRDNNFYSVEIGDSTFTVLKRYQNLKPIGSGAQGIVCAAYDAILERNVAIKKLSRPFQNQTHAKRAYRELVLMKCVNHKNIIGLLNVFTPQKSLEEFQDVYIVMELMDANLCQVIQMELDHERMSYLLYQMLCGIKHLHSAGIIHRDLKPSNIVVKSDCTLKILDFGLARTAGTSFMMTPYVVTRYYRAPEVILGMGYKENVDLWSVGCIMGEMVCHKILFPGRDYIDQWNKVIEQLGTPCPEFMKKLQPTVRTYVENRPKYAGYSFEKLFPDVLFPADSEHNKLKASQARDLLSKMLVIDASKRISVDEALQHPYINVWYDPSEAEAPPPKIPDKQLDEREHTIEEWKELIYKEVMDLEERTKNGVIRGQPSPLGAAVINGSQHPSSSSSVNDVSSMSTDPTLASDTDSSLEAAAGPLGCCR

| Structure (SMILES) | inhibition (L929) | inhibition [1] [%] | inhibition [2] [%] | inhibition [3] [%] | inhibition [4] [%] | inhibition [5] [%] | inhibition [6] [%] |
| --- | --- | --- | --- | --- | --- | --- | --- |
| CNc1cc(Oc2cc(C(=O)Nc3cc(N4CCN(C)CC4)cc(C(F)(F)F)c3)ccc2C)ncn1 | inactive |  |  |  |  |  |  |
| CCN1CCN(Cc2ccc(NC(=O)c3ccc(C)c(/C=C/c4cnc5[nH]ccc5c4OC)c3)cc2C(F)(F)F)CC1 |  | 40.6 | -5.5 | 19.5 | 8.6 | 24.3 | 17.8 |
| CNc1cc(Oc2cc(C(=O)Nc3cc(-n4cnc(C)c4)cc(C(F)(F)F)c3)ccc2C)ncn1 | inactive |  |  |  |  |  |  |
| CCN1CCN(Cc2ccc(NC(=O)c3ccc(C)c(Oc4ccnc5[nH]ccc45)c3)cc2C(F)(F)F)CC1 |  | 73.7 | -0.4 | 32.6 | 37 | 64.9 | 34 |
